Reference: ChEMBL document CHEMBL1144684, “Evaluation of a series of naphthamides as potent, orally active vascular endothelial growth factor receptor-2 tyrosine kinase inhibitors” (J Med Chem, 2008)
pIC50: −log10 of the molar value. Active and inactive are the calls of the source. No cut-off for these calls is given here.

How the values were obtained:
[1] = AUC (0 to 24 hrs) in human HT29 cell xenografted CD1 nu/nu mouse at 10 mg/kg, po qd; assay type: ADME, organism-based, HT-29; design: time < 24 hr, dose 10 mg/kg, route oral; conditions: in vivo
[2] = AUC (0 to 24 hrs) in cynomolgus monkey at 2 mg/kg, po; assay type: ADME, organism-based, Macaca fascicularis; design: time < 24 hr, dose 2 mg/kg, route oral; conditions: plasma
Outline: (§1)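 Compound given iv and po as single doses; vehicles: mouse iv PEG 400, po OraPlus; dog iv DMSO, po 1% Tween-80/2% HPMC/97% water; cynomolgus iv propylene glycol, po suspension.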

[3] = Oral bioavailability in Sprague-Dawley rat at 2 mg/kg; assay type: ADME, organism-based; conditions: in vivo
Outline: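 Male Sprague–Dawley rats dosed iv at 0.5 mg/kg as DMSO solution or po at 2 mg/kg as suspension in 100% OraPlus. Serial jugular blood, plasma LC-MS/MS quantitation, noncompartmental analysis.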

[4] = Half life in dog at 0.5 mg/kg, po; assay type: ADME, organism-based, Canis lupus familiaris; design: dose 0.5 mg/kg, route oral; conditions: in vivo; outline: as §1
[5] = AUC (0 to 24 hrs) in dog at 0.5 mg/kg, po; assay type: ADME, organism-based, Canis lupus familiaris; design: time < 24 hr, dose 0.5 mg/kg, route oral; conditions: plasma; outline: as §1
[6] = Volume of distribution at steady state in mouse at 2 mg/kg, iv; assay type: ADME, organism-based; design: dose 2 mg/kg, route intravenous; conditions: in vivo, read-out: Vdss
Outline: (§2)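 Intravenous dosing of male/unspecified animals per species; vehicles: mouse 2 mg/kg in Peg 400, dog 0.5 mg/kg in DMSO, cynomolgus monkey 0.5 mg/kg in propylene glycol. Parameters from plasma concentration–time data by noncompartmental analysis.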

[7] = Clearance in mouse at 2 mg/kg, iv; assay type: ADME, organism-based; design: dose 2 mg/kg, route intravenous; conditions: in vivo; outline: as §1
[8] = target: Vascular endothelial growth factor receptor 2 (Homo sapiens, UniProt P35968)
[9] = target: Hepatocyte growth factor receptor (Homo sapiens, UniProt P08581); experiment: Inhibition of c-Met
[10] = Mean residence time in mouse at 2 mg/kg, iv; assay type: ADME, organism-based; design: dose 2 mg/kg, route intravenous; conditions: in vivo; outline: as §2
[11] = Protein binding in dog plasma; assay type: ADME, organism-based, Canis lupus familiaris; conditions: read-out: PPB (converted)
Outline: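 Compound spiked into plasma at 5 µg/mL (12.9 µM) from a DMSO stock, incubated 37 °C 15 min, then ultracentrifuged 3 h at 37 °C. Supernatant below lipid layer measured by LC-MS (n = 6) against QC in plasma filtrate; % bound = 1 − (centrifuged concentration / mean QC) × 100.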

[12] = Protein binding in cynomolgus monkey plasma; assay type: ADME, cell-free, Macaca fascicularis; conditions: read-out: PPB (converted)
Calu-6 (Homo sapiens) [13] = experiment: Antitumor activity in human Calu6 cell xenografted CD1 nu/nu mouse assessed as inhibition of tumor growth at 20 mg/kg, po qd for 14 days; conditions: Calu-6, po, 336 h, read-out: TGI
[14] = target: Mast/stem cell growth factor receptor Kit (Homo sapiens) (UniProt P10721); experiment: Inhibition of c-Kit
[15] = target: Tyrosine-protein kinase Lck (Homo sapiens, UniProt P06239); experiment: Inhibition of Lck
[16] = Tmax in dog at 0.5 mg/kg, po; assay type: ADME, organism-based, Canis lupus familiaris; design: dose 0.5 mg/kg, route oral; conditions: in vivo
Outline: (§3)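 Oral suspension dosing; vehicles: mouse 10 mg/kg in OraPlus, dog 0.5 mg/kg in 1% Tween-80/2% HPMC/97% water, cynomolgus monkey 2 mg/kg.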

[17] = Mean residence time in cynomolgus monkey at 0.5 mg/kg, iv; assay type: ADME, organism-based, Macaca fascicularis; design: dose 0.5 mg/kg, route intravenous; conditions: in vivo; outline: as §1
Liver microsomes [18] = experiment: Metabolic stability assessed as covalent binding in presence of NADPH in rat liver microsomes at 10 uM after 1 hr; assay type: ADME, Microsome
Outline: (§4)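 14C-labelled compound at 10 µM with human or rat liver microsomes (1 mg/mL) in 0.1 M potassium phosphate pH 7.4, with or without 1 mM NADPH and 1 mM glutathione, 60 min; quenched with ice-cold acetonitrile. Pellet washed with 80% methanol and ethanol/ether, solubilized, protein by BCA, radioactivity by scintillation counting.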

[19] = target: Platelet-derived growth factor receptor alpha (Homo sapiens) (UniProt P16234); experiment: Inhibition of PDGFRalpha
[20] = Half life in cynomolgus monkey at 2 mg/kg, po; assay type: ADME, organism-based, Macaca fascicularis; design: dose 2 mg/kg, route oral; conditions: in vivo; outline: as §1
[21] = AUC in VEGF-soaked disk implanted in Sprague-Dawley rat; assay type: ADME, organism-based; conditions: plasma
[22] = Cmax in cynomolgus monkey at 2 mg/kg, po; assay type: ADME, organism-based, Macaca fascicularis; design: dose 2 mg/kg, route oral; conditions: in vivo; outline: as §1
Angiopoietin-1 receptor = Angiopoietin-1 receptor (Homo sapiens, UniProt Q02763); experiment: Inhibition of Tie2
[23] = Oral bioavailability in dog at 0.5 mg/kg, po; assay type: ADME, organism-based, Canis lupus familiaris; conditions: in vivo; outline: as §3
Calu-6 (Homo sapiens) [24] = experiment: Antitumor activity in human Calu6 cell xenografted CD1 nu/nu mouse assessed as inhibition of tumor growth at 6 mg/kg, po qd for 14 days; conditions: Calu-6, po, 336 h, read-out: TGI
[25] = Half life in mouse at 10 mg/kg, po; assay type: ADME, organism-based; design: dose 10 mg/kg, route oral; conditions: in vivo; outline: as §1
[26] = target: Vascular endothelial growth factor receptor 1 (Homo sapiens, UniProt P17948); experiment: Inhibition of human VEGFR1
[27] = Cmax in Sprague-Dawley rat at 2 mg/kg, po; assay type: ADME, organism-based; design: dose 2 mg/kg, route oral; conditions: in vivo
Outline: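 Male Sprague–Dawley rats dosed iv via femoral vein as DMSO solution (1 or 0.5 mg/kg) or po by gavage as OraPlus suspension (pH 2.0–2.2 with methanesulfonic acid; 10 or 2 mg/kg). Serial jugular blood over 12–24 h; plasma acetonitrile precipitation, LC-MS/MS (MRM) with internal standard; noncompartmental parameters.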

Aurora kinase A = target: T1, Aurora kinase A (Homo sapiens, UniProt O14965); experiment: Inhibition of Aurora A
T1 sequence (O14965 whole entry): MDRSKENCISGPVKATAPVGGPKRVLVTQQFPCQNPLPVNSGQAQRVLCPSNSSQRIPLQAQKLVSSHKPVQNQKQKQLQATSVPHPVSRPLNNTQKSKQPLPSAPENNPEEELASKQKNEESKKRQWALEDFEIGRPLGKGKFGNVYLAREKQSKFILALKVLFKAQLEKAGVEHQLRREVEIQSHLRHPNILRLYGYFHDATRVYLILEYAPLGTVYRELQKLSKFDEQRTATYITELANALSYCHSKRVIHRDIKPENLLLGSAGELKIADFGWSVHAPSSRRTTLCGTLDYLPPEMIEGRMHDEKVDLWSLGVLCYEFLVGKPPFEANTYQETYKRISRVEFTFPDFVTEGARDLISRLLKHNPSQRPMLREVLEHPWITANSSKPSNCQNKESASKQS

[28] = Cmax in dog at 0.5 mg/kg, po; assay type: ADME, organism-based, Canis lupus familiaris; design: dose 0.5 mg/kg, route oral; conditions: in vivo; outline: as §1
[29] = target: Tyrosine-protein kinase ABL1 (Homo sapiens, UniProt P00519)
[30] = Cmax in VEGF-soaked disk implanted in Sprague-Dawley rat; assay type: ADME, organism-based; conditions: in vivo
Liver microsomes [31] = experiment: Metabolic stability assessed as covalent binding in presence of NADPH and GSH in human liver microsomes at 10 uM after 1 hr; assay type: ADME, Microsome; outline: as §4
Mus musculus = experiment: Cmax in mouse at 10 mg/kg, po; assay type: ADME, organism-based; design: dose 10 mg/kg, route oral; conditions: in vivo; outline: as §1
Liver microsomes [32] = experiment: Metabolic stability assessed as covalent binding in presence of NADPH and GSH in rat liver microsomes at 10 uM after 1 hr; assay type: ADME, Microsome; outline: as §4
Liver microsomes [33] = experiment: Metabolic stability assessed as covalent binding in presence of NADPH in human liver microsomes at 10 uM after 1 hr; assay type: ADME, Microsome; outline: as §4
[34] = AUC (0 to 24 hrs) in mouse at 10 mg/kg, po; assay type: ADME, organism-based; design: time < 24 hr, dose 10 mg/kg, route oral; conditions: plasma; outline: as §1

Chain of Mast/stem cell growth factor receptor Kit (Homo sapiens) (P10721 whole entry): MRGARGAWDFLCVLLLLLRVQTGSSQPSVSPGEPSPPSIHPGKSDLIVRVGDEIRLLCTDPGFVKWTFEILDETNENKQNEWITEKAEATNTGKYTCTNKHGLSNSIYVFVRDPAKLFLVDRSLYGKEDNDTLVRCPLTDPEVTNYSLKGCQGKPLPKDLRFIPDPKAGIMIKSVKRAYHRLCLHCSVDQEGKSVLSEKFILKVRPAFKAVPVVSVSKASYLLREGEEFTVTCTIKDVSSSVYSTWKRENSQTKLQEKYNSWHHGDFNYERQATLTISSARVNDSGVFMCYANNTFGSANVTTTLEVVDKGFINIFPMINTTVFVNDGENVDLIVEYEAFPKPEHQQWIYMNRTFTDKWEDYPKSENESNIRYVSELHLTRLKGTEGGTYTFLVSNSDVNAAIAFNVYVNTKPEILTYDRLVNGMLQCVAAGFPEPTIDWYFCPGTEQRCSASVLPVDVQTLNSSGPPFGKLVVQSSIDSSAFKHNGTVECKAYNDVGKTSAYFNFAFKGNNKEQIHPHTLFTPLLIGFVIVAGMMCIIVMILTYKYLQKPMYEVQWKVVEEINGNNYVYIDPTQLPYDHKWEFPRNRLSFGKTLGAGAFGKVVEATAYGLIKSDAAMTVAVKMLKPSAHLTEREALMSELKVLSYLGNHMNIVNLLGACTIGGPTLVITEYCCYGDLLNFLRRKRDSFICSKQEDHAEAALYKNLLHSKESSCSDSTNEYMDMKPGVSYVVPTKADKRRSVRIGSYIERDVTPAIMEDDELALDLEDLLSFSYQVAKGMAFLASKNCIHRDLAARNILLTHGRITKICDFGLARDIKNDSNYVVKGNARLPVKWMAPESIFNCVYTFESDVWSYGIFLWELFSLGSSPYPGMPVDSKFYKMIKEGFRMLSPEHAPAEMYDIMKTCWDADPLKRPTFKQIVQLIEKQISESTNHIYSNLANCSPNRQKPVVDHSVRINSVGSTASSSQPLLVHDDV
Chain of Vascular endothelial growth factor receptor 1 (P17948 whole entry): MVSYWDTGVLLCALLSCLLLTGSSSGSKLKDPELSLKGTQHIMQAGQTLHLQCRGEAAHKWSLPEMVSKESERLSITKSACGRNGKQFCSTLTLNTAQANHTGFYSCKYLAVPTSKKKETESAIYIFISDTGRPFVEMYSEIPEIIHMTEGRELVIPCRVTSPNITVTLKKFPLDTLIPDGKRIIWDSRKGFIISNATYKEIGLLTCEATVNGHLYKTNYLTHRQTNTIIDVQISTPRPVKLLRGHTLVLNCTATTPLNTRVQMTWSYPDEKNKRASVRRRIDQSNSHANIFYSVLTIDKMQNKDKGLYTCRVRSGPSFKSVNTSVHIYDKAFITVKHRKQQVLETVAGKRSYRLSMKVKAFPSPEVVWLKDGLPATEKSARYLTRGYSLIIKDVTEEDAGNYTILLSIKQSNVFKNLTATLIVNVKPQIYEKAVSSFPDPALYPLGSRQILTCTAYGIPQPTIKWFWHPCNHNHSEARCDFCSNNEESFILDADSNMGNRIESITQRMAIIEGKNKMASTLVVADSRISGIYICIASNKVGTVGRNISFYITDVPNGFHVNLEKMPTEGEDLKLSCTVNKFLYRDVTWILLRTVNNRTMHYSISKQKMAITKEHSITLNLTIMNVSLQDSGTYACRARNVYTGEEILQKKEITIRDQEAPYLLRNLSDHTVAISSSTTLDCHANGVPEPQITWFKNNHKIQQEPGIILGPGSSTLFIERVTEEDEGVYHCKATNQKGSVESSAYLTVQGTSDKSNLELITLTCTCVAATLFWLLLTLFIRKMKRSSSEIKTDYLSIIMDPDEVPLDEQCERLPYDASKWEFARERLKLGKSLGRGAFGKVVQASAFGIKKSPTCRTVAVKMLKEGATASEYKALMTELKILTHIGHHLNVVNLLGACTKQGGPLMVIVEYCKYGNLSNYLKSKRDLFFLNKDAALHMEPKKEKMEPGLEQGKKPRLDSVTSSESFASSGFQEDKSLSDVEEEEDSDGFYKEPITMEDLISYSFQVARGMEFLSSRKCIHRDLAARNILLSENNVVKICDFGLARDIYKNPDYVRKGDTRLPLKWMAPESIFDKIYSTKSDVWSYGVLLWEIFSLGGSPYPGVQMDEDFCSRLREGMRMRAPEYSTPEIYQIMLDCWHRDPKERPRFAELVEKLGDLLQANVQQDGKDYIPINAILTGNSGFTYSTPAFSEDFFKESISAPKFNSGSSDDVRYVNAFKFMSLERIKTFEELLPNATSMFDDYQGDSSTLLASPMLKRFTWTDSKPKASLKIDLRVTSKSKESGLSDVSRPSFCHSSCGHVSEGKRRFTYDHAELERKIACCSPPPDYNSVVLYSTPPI
Chain of Tyrosine-protein kinase Lck (P06239 whole entry): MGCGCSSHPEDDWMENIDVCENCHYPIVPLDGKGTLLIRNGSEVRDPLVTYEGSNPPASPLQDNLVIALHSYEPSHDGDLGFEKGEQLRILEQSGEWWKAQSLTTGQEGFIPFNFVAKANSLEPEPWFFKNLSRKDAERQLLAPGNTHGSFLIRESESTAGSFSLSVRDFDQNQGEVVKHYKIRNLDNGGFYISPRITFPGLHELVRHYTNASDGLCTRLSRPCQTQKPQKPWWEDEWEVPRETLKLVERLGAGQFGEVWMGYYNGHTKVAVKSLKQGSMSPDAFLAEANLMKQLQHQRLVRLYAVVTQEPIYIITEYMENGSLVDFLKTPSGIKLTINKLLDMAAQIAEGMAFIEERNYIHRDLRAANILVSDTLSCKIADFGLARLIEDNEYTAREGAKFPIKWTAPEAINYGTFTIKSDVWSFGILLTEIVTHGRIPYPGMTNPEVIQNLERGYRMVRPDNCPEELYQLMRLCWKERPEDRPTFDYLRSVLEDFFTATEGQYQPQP
Chain of Platelet-derived growth factor receptor alpha (Homo sapiens) (P16234 whole entry): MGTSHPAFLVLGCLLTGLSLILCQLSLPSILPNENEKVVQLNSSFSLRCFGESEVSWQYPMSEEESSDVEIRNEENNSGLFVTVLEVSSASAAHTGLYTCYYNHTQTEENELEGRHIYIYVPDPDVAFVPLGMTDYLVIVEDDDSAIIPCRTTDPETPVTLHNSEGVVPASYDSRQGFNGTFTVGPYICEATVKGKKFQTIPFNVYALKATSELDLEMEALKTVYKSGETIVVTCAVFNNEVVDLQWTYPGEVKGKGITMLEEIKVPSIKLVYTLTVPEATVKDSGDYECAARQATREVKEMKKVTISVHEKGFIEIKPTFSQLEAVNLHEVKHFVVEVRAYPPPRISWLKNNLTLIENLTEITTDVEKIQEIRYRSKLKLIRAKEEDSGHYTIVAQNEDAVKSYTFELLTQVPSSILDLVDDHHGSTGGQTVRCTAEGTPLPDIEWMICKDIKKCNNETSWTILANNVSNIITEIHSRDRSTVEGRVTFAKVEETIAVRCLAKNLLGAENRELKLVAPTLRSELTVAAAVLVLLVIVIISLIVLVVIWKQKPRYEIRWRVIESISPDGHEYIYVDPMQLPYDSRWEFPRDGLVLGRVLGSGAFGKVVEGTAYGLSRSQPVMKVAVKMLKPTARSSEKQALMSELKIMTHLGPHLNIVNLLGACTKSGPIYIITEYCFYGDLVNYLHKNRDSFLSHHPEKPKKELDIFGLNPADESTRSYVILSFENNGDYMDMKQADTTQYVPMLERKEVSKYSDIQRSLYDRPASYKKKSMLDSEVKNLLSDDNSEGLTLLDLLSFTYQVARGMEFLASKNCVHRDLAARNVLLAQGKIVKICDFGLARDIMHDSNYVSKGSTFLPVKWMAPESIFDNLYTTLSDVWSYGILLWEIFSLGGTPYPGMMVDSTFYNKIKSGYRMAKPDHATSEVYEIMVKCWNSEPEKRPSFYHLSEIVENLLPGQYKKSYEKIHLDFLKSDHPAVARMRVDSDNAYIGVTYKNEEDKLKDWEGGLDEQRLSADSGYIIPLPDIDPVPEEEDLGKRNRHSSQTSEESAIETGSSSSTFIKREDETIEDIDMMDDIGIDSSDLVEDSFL
Chain of Angiopoietin-1 receptor (Q02763 whole entry): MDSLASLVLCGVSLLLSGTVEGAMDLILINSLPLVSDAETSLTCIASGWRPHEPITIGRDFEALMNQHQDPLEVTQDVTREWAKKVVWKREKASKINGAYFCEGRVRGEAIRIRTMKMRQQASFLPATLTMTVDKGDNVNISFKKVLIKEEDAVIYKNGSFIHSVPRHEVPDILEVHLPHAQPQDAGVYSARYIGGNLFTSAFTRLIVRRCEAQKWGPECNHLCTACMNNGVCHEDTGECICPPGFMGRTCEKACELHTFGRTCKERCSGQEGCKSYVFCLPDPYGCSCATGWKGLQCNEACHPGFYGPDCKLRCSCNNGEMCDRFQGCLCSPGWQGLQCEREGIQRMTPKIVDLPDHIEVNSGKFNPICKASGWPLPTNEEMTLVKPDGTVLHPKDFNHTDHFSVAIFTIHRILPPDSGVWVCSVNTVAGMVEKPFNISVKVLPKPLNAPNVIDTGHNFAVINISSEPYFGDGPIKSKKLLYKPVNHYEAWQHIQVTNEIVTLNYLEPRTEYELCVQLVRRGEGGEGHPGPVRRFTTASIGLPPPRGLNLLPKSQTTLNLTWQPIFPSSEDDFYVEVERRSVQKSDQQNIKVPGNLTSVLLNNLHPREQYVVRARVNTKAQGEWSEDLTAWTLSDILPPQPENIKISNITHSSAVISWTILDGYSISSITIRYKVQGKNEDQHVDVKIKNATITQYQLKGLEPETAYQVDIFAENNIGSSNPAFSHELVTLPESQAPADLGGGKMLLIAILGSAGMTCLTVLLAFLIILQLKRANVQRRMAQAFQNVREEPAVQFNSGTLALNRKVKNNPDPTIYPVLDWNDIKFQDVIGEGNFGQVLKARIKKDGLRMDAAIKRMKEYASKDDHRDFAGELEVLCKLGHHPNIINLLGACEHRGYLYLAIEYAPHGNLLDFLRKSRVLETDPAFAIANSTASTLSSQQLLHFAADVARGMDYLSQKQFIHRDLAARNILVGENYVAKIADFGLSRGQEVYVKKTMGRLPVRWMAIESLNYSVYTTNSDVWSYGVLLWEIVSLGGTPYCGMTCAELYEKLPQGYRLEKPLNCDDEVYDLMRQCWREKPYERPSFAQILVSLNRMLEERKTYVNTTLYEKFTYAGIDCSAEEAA

COc1cc2nccc(Oc3ccc4c(C(N)=O)cccc4c3)c2cc1OC showed an AUC at 24 h [1] of 3.9 µM·h, an AUC(0-t) at 24 h [2] of 1360 ng·h/mL and a bioavailability [3] of 96%. The half-life [4] was 16 h, the AUC(0-t) at 24 h [5] was 3650 ng·h/mL and the Vd [6] was 5.74 L/kg. The clearance [7] was 42.4 mL/min/kg, the pIC50 [8] was 9.05 and the pIC50 [9] was 5.16. For the same molecule, the MRT [10] was 2.3 h, the fraction unbound [11] was 0.038 and the fraction unbound [12] was 0.008. The inhibition in vivo at 20 mg/kg (Calu-6 (Homo sapiens) [13]) was 85%, the Activity [14] was “Active” and the pIC50 [15] was 6.52. The Tmax [16] was 0.75 h, the MRT [17] was 8.6 h and the Stability (Liver microsomes [18]) was 39 pmol/mg/h. For the same molecule, the Activity [19] was “Active”, the half-life [20] was 13 h and the AUC [21] was 0.48 µM·h. It also gave a Cmax [22] of 1050 ng/mL, a pIC50 (Angiopoietin-1 receptor) of 4.60 and a bioavailability [23] of 73%. The inhibition in vivo at 6 mg/kg (Calu-6 (Homo sapiens) [24]) was 52%, the half-life [25] was 5.6 h and the Activity [26] was “Active”. For the same molecule, the Cmax [27] was 1690 ng/mL, the pIC50 (Aurora kinase A) was 5.30 and the Cmax [28] was 464 ng/mL. For the same molecule, the pIC50 [29] was 6.96, the Cmax [30] was 50 nM and the Stability (Liver microsomes [31]) was 3.2 pmol/mg/h. The Cmax (Mus musculus) was 890 ng/mL, the Stability (Liver microsomes [32]) was 3.2 pmol/mg/h and the Stability (Liver microsomes [33]) was 36 pmol/mg/h. The AUC(0-t) at 24 h [34] was 1500 ng·h/mL.
